Consider five compounds from ChEMBL document CHEMBL1136016, “Synthesis, biological activity, and molecular modeling investigation of new pyrazolo[4,3-e]-1,2,4-triazolo[1,5-c]pyrimidine derivatives as human A(3) adenosine receptor antagonists” (J Med Chem, 2002).

Test [1] has as its target T1, Adenosine receptor A1 (Homo sapiens, UniProt P30542).
T1 sequence (P30542 whole entry): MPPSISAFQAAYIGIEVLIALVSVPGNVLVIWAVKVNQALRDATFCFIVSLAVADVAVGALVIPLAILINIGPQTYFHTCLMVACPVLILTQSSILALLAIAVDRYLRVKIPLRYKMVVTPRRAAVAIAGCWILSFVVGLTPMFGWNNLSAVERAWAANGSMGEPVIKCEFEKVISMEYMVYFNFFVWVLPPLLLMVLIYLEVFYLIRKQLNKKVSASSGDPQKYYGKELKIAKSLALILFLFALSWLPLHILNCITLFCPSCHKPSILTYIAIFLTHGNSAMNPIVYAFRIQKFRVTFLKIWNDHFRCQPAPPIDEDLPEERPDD
Kind of test: Displacement of [3H]DPCPX from human Adenosine A1 receptor expressed in CHO cells; range 245-370. It is filed as cell-based. (Loss of bound radioactivity is the signal in a displacement assay; it reports binding, not function.)

Test [2] deals with T2, Adenosine receptor A2b (Homo sapiens, UniProt P29275).
T2 sequence (P29275 whole entry): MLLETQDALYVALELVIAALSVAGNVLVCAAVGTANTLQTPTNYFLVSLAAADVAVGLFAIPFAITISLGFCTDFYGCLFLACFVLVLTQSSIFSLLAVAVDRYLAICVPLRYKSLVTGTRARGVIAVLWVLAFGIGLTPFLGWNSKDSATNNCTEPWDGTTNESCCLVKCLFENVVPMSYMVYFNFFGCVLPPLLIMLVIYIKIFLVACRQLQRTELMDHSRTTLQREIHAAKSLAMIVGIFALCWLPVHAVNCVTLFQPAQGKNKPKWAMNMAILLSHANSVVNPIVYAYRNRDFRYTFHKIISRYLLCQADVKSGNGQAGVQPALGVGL
The test can be described thus: Displacement of [3H]DPCPX from human Adenosine A2B receptor expressed in HEK293 cells; range 49-77. It is filed as cell-based. The method, boiled down:
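Competition binding on membranes of HEK-293 cells carrying recombinant human A2B receptor. Incubation 60 min at 25 °C in 50 mM Tris HCl pH 7.4 with 10 mM MgCl2, 1 mM EDTA, 0.1 mM benzamidine and 2 IU/mL adenosine deaminase. Radioligand 40 nM [3H]DPCPX, at least six to eight test concentrations. NECA defined nonspecific binding. Bound ligand separated on glass-fibre filters and counted; n = 3-6.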

Test [3] deals with T3, Adenosine receptor A3 (Homo sapiens, UniProt P0DMS8).
T3 sequence (P0DMS8 whole entry): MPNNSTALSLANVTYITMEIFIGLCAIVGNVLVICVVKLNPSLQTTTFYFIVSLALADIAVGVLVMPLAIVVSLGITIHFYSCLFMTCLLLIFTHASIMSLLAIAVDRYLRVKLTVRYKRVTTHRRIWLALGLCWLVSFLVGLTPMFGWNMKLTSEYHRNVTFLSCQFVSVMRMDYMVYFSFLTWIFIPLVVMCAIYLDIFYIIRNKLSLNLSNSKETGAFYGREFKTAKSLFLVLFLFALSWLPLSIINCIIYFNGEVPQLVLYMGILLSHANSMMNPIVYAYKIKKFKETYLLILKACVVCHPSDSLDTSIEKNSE
The test can be described thus: Displacement of [3H]MRE3008-F20 from human Adenosine A3 receptor expressed in HEK cells; range 0.61-0.83. It is filed as cell-based, HEK293.

In test [4] the target is T4, Adenosine receptor A2a (Homo sapiens, UniProt P29274). Kind of test: Displacement of [3H]SCH-58261 from human Adenosine A2A receptor expressed in HEK293 cells; range 103-142. Format: cell-based.
For test [5], the target named is Adenosine receptors; A2b & A3 (Homo sapiens) (UniProt P29275+P0DMS8). The test can be described thus: Selectivity ratio (h2B/hA3). It is filed as protein assay.
The target in test [6] is Adenosine receptors; A1 & A3 (Homo sapiens) (UniProt P30542+P0DMS8). The test can be described thus: Selectivity ratio (hA1/hA3). It is filed as protein assay.
Test [7] has as its target T2, Adenosine receptor A2b. Kind of test: Displacement of [3H]DPCPX from human Adenosine A2B receptor expressed in HEK293 cells; range 149-204. Format: cell-based. An outline of the steps:
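HEK-293 membranes expressing the human receptor were incubated 60 min at 25 °C. Six to eight test concentrations were used. Nonspecific binding was set with NECA. n = 3-6.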

Test [8] has as its target T1, Adenosine receptor A1. Kind of test: Displacement of [3H]DPCPX from human Adenosine A1 receptor expressed in CHO cells; range 198-382. Format: cell-based. The method, boiled down:
(§1)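 Human recombinant A1 receptor in CHO cell membranes, resuspended in 50 mM Tris HCl pH 7.4. Displacement run 120 min at 25 °C with 1 nM [3H]DPCPX, 50 µg protein per assay, and at least six to eight test concentrations. Nonspecific binding defined with CHA. Bound and free separated on glass-fiber filters; filter radioactivity counted. n = 3-6.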

For test [9], the target named is T4, Adenosine receptor A2a. Kind of test: Displacement of [3H]SCH-58261 from human Adenosine A2A receptor expressed in HEK293 cells; range 96-133. Format: cell-based.
Test [10] deals with T3, Adenosine receptor A3. The test can be described thus: biochemical.
In test [11] the target is T2, Adenosine receptor A2b. The test can be described thus: Displacement of [3H]DPCPX from human Adenosine A2B receptor expressed in HEK293 cells; range 89-116. Format: cell-based. An outline of the steps: (§2)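 Membranes from HEK-293 cells with human recombinant A2B receptor. Incubation 60 min at 25 °C in 50 mM Tris HCl, 10 mM MgCl2, 1 mM EDTA, 0.1 mM benzamidine, pH 7.4, with 2 IU/mL adenosine deaminase and 40 nM [3H]DPCPX. At least six to eight test concentrations. Nonspecific binding defined with NECA. n = 3-6.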

Test [12] deals with T1, Adenosine receptor A1. Kind of test: Displacement of [3H]DPCPX from human Adenosine A1 receptor expressed in CHO cells; range 332-479. Format: cell-based. An outline of the steps: as §1
For test [13], the target named is T3, Adenosine receptor A3. Kind of test: Displacement of [3H]MRE3008-F20 binding at human Adenosine A3 receptor expressed in HEK cells; range 0.82-1.01. Format: cell-based, HEK293.
In test [14] the target is T3, Adenosine receptor A3. Kind of test: Inhibition of IB-MECA agonist-mediated cAMP production in CHO cell membranes expressing human Adenosine A3 receptor; range 4.4-15.2. It is filed as functional, cell-based. Background: Changes in cAMP serve as a functional read-out for many G protein-coupled receptors.
In test [15] the target is T4, Adenosine receptor A2a. The test can be described thus: Displacement of [3H]SCH-58261 from human Adenosine A2A receptor expressed in HEK293 cells; range 174-230. It is filed as cell-based.
Test [16] concerns the target T1, Adenosine receptor A1. The test can be described thus: Displacement of [3H]DPCPX from human Adenosine A1 receptor expressed in CHO cells; range 265-400. It is filed as cell-based. An outline of the steps:
as §1

Test [17] concerns the target T2, Adenosine receptor A2b. The test can be described thus: Displacement of [3H]DPCPX from human Adenosine A2B receptor expressed in HEK293 cells; range 56-103. Format: cell-based. An outline of the steps: as §2
Test [18] has as its target T3, Adenosine receptor A3. The test can be described thus: Displacement of [3H]MRE3008-F20 from human Adenosine A3 receptor expressed in HEK cells; range 0.24-0.48. Format: cell-based, HEK293.
In test [19] the target is T4, Adenosine receptor A2a. Kind of test: Displacement of [3H]SCH-58261 from human Adenosine A2A receptor expressed in HEK293 cells; range 123-162. It is filed as cell-based.
Test [20] concerns the target T1, Adenosine receptor A1. Kind of test: Displacement of [3H]DPCPX from human Adenosine A1 receptor expressed in CHO cells. Format: cell-based. An outline of the steps:
as §1

The target of test [21] is T2, Adenosine receptor A2b. Kind of test: Displacement of [3H]DPCPX from human Adenosine A2B receptor expressed in HEK293 cells. It is filed as cell-based. The method, boiled down: as §2
Test [22] addresses T3, Adenosine receptor A3. Kind of test: Displacement of […] from human Adenosine A3 receptor expressed in CHO cells. It is filed as cell-based. The method, boiled down:
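Membranes from CHO cells stably expressing human A3, in 50 mM Tris HCl, 10 mM MgCl2 (pH 7.4), 50 µg protein per tube, with 1 nM [3H]MRE3008-F20. Six to eight ligand concentrations were run in duplicate, 120 min at 4 °C. Nonspecific binding was taken with 1 µM MRE3008-F20. Bound ligand was collected on GF/B filters and counted; n = 3-6.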

Test [23] concerns the target T3, Adenosine receptor A3. The test can be described thus: Inhibition of IB-MECA agonist-mediated cAMP production in membranes of CHO cells expressing human Adenosine A3 receptor. Format: functional, cell-based. The method, boiled down:
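Human A3-CHO membranes (in 50 mM Tris HCl, 10 mM MgCl2, 1 mM EDTA, pH 7.4) were preincubated for 10 min at 37 °C with 5 µM GTP, 0.5 mM Ro 20-1724 and 2.0 IU/mL adenosine deaminase. IB-MECA (100 nM) or antagonist was then added with 1 mM ATP and forskolin for 10 min. The reaction was stopped by 2 min boiling. cAMP was measured by [3H]cAMP competitive protein binding using beef adrenal binding protein, 150 min at 4 °C.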

Test [24] has as its target T4, Adenosine receptor A2a. The test can be described thus: Displacement of [3H]SCH-58261 from human Adenosine A2A receptor expressed in CHO cells. It is filed as cell-based. An outline of the steps:
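Membranes from CHO cells expressing the human receptor (50 µg protein) with [3H]SCH58261 and six to eight competitor concentrations. Incubated 60 min at 25 °C. Nonspecific binding was set with NECA.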

T4 sequence (P29274 whole entry): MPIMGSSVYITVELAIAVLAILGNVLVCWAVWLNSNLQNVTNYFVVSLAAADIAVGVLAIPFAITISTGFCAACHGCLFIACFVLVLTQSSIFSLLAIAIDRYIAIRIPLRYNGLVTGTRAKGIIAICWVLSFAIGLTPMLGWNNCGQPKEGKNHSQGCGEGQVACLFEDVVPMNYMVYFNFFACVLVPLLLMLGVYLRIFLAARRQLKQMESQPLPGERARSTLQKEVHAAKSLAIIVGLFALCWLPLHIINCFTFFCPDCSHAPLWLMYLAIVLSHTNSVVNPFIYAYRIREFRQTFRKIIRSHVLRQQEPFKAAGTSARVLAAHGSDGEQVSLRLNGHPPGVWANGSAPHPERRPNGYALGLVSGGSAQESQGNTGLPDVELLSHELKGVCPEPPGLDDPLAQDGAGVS

As for `CCCn1cc2c(nc(NC(=O)Nc3ccccc3Cl)n3nc(-c4ccco4)nc23)n1`, the Ki on Adenosine receptor A1 [1] is 300 nM; at Adenosine receptor A2b [2], 61 nM; at Adenosine receptor A3 [3], 0.71 nM; on Adenosine receptor A2a [4], 121 nM. In addition, the Ratio in test [5] was 86; in [6] it was 423.
Turning to `CCCn1cc2c(nc(NC(=O)Nc3cccc(OC)c3)n3nc(-c4ccco4)nc23)n1`, the Ki was 175 nM at Adenosine receptor A2b [7], 275 nM on Adenosine receptor A1 [8], 113 nM at Adenosine receptor A2a [9] and 0.4 nM at Adenosine receptor A3 [10]. In addition, the Ratio in [5] was determined as 438; in [6], 688.
Consider `Cn1cc2c(nc(NC(=O)Nc3ccccc3Cl)n3nc(-c4ccco4)nc23)n1`, for which the Ki on Adenosine receptor A2b [11] was 101 nM; on Adenosine receptor A1 [12], 400 nM; on Adenosine receptor A3 [13], 0.91 nM; on Adenosine receptor A2a [15] it was 200 nM. The IC50 on Adenosine receptor A3 [14] was determined as 8.2 nM. Besides, the Ratio is 111 in test [5] and 440 in test [6].
Regarding `CCCn1cc2c(nc(NC(=O)Nc3ccc(Cl)cc3)n3nc(-c4ccco4)nc23)n1`, the Ki was found to be 325 nM at Adenosine receptor A1 [16], 76 nM at Adenosine receptor A2b [17], 0.34 nM at Adenosine receptor A3 [18] and 140 nM on Adenosine receptor A2a [19]. In addition, the Ratio in test [5] is 224; in test [6], 956.
Consider `Cn1cc2c(nc(NC(=O)Cc3ccccc3)n3nc(-c4ccco4)nc23)n1`, for which the Ki on Adenosine receptor A1 [20] was found to be 702 nM; on Adenosine receptor A2b [21] it was 165 nM; at Adenosine receptor A3 [22], 0.81 nM; at Adenosine receptor A2a [24], 423 nM. The same compound yielded an IC50 on Adenosine receptor A3 [23] of 6.4 nM. In addition, the Ratio in test [5] worked out at 204; in test [6], 867.

Broadly, the Ki is a dissociation constant, usually derived from enzyme kinetics or from competition with a known ligand. Low readings indicate a stronger hold on the target, high ones a looser hold on the target. Usually IC50 stands for the concentration that gives 50% inhibition. A high value points to lower potency.
